Bioassay records (PubChem)
Only some compounds are listed: those with a hit (about 1.7% of all), similar ones and a draw of the others.
Runt-CBFb FRET = inhibitors of RUNX1 Runt–CBFb binding, primary screen, biochemical, FRET, Cerulean-Runt, Venus-CBFb, uHTS. Runt-related transcription factor 1 (Homo sapiens) + Core-binding factor subunit beta …. Cerulean-Runt/Venus-CBFb FRET ratio 530/480, 1 h. inhibition, % at 20 µM. 220,000 tested, 0.46% active;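 active = inhibition over about 50% at 20 µM in the single-dose screen, limit read from the data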;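 also: 0% = DMSO wells and 100% = excess unlabeled CBFb competitor control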
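Schedule: protein complex preformed 1 h, compound exposure 1 h, room temperature, dark; test system: Cerulean-labeled Runt domain protein; amount: 100 nM per protein; buffer or medium: Tris 50 mM pH 7.5, KCl, K2SO4, 0.01% BSA; read-out: loss of energy transfer signal; detection: FRET fluorescence; controls: 5 µM unlabeled CBFb as full-inhibition high control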
Vif imaging = HIV Vif self-association inhibitors, primary screen, imaging, HEK293T, single point. HEK293T cells, Vif self-association by quenched fluorescence, 24 h. inhibition, % at 7.49 µM. 340,000 tested, 0.35% active; in the data active = inhibition above about 50%, passing the limit was not always enough; inconclusive = no clear call, values can overlap the other calls; inactive = below about 31%
RanGTP-Impb inh = inhibitors of RanGTP-importin-beta interaction, primary screen, biochemical, FRET, CFP-Ran, YFP-importin-beta, homogeneous. inhibition, % (concentration not given with the values). 300,000 tested, 1.1% active. cell-free CFP-Ran/YFP-importin-beta FRET ratio;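 active = more than half of the replicate wells show a fall in the fluorescence ratio signal beyond about 16%, limit read from the data, passing the limit was not always enough; inconclusive = exactly half of the replicate wells pass the set limit; inactive = fewer than half of replicates pass the limit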;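 also: 0% = DMSO wells and 100% = Ran loaded with GDP instead of GTP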
Runt-SMMHC FRET = inhibitors of RUNX1 Runt–CBFb-SMMHC binding, primary screen, biochemical, FRET, Cerulean-Runt, Venus-CBFb-SMMHC, uHTS. Runt-related transcription factor 1 (Homo sapiens) + Core-binding factor subunit beta …. Cerulean-Runt/Venus-CBFb-SMMHC FRET ratio 530/480, 1 h. inhibition, % at 20 µM. 220,000 tested, 0.74% active. AID 1434, 2008;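 active = mean inhibition across duplicate retests at 20 µM reaching about 50%, limit read from the data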;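 also: 0% = DMSO wells and 100% = wells with excess untagged CBFb-SMMHC; inhibitors lower the FRET ratio by blocking Runt binding to CBFb-SMMHC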
Rce1 inh = yeast Rce1p protease inhibitors, primary screen, biochemical, fluorescence, cell-free homogeneous; CAAX prenyl protease 2 (Saccharomyces cerevisiae (strain ATCC 204508 / S288c)), Q03530; calls only; 290,000 tested, 0.27% active; AID 2563, 2010; yeast membranes, quenched prenylated peptide cleavage fluorescence;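 active = fall in fluorescence gain of 50% or more versus controls, with final raw signal at or below 3038400; inconclusive = same 50% fall but final raw signal above 3038400; inactive = fall in fluorescence gain under 50%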;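 also: plate controls were neutral control wells for no effect and wells lacking membranes for full effect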
Target sequence (Q03530 whole entry, looked up): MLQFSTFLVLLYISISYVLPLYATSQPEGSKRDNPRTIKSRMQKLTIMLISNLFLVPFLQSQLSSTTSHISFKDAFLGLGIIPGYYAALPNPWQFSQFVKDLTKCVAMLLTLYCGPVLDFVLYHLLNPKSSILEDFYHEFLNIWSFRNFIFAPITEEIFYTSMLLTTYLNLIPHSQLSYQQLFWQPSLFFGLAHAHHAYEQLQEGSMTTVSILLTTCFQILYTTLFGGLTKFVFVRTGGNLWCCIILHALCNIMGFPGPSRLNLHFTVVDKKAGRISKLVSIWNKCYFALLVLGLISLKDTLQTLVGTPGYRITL
Numbers without * were called inactive.

O=C(O)CCc1ccc(-c2ccc(F)cc2)n1CC1CCCO1 (stereo unspecified) was read as Runt-CBFb FRET 12, Vif imaging 5, RanGTP-Impb inh 1, Runt-SMMHC FRET 21 and Rce1 inh inactive.
For COc1ccccc1C(=O)NCC(=O)OCc1nnc(-c2ccccc2)o1 the results were Vif imaging -3.
`CCc1cc(=O)oc2c(C)c(OCC(=O)NC3CC(C)(C)NC(C)(C)C3)ccc12` gave Vif imaging 16, RanGTP-Impb inh -1 and Rce1 inh inactive.
Screening CN(C)c1ccc2c(c1)OC(N)=C(C#N)C2c1cccc(F)c1 (stereo unspecified) returned Runt-CBFb FRET -51, RanGTP-Impb inh -124, Runt-SMMHC FRET -47 and Rce1 inh inactive.
CCCCC(=O)OCCNC(=O)c1cc2ccccc2oc1=O was read as Runt-CBFb FRET 1, Vif imaging 6, RanGTP-Impb inh 0, Runt-SMMHC FRET -4 and Rce1 inh inactive.
Screening COc1ccc(NC(=O)CNc2ccc(OC)c(S(=O)(=O)N3CCOCC3)c2)cc1 returned Vif imaging -9.
`COC(=O)c1ccc(/C=C(\C#N)C(=O)NC(C)c2ccccc2)cc1` (stereo unspecified) gave Runt-CBFb FRET 2, Vif imaging 1 and Runt-SMMHC FRET 3.
`COc1cccc2[nH]c(C(=O)NC(C)c3ccccc3)cc12` (stereo unspecified) gave Vif imaging 2, RanGTP-Impb inh 0 and Rce1 inh active.
For N#CCc1nn(-c2ccc(F)cc2)c(N)c1C#N the results were Runt-CBFb FRET 2, Vif imaging 11, RanGTP-Impb inh 3, Runt-SMMHC FRET -2 and Rce1 inh inactive.
Cc1ccc(S(=O)(=O)N2C[C@H]3[C@H]4C(=O)N(c5ccccc5)C(=O)[C@H]4C[C@H](OC(=O)NC4CCCC4)[C@@]3(O)C2)cc1 was read as Vif imaging -4.
CCN(CC)CCCN(Cc1cc2cc3c(cc2[nH]c1=O)OCO3)C(=S)NCc1ccco1 was read as Runt-CBFb FRET -23, Vif imaging -8, RanGTP-Impb inh -5, Runt-SMMHC FRET -140 and Rce1 inh inactive.
For CCc1cc2c3c(c(=O)oc2cc1O)CCCC3 the results were Runt-CBFb FRET 96*, Vif imaging 5, RanGTP-Impb inh inconclusive, Runt-SMMHC FRET 144* and Rce1 inh inactive.
`N#CC1=C(N)Oc2cc(N)ccc2C1c1cccc(F)c1` (stereo unspecified) gave Vif imaging -10, RanGTP-Impb inh 38* and Rce1 inh inactive.
Cc1cc(OCC(=O)N2CCC(C(=O)O)CC2)c2c(C)cc(=O)oc2c1 was read as Vif imaging 2, RanGTP-Impb inh 1 and Rce1 inh active.
`Cc1ccc(S(=O)(=O)n2cccc2/C=C/[N+](=O)[O-])cc1` gave Vif imaging 13.
`C[C@H](NS(=O)(=O)c1c(Cl)cccc1Cl)C(=O)NNC(=O)COc1ccccc1F` gave Vif imaging 52*.
`Cc1cccn2c(=O)c3cc(C(=O)NCc4ccco4)c(=N)n(CCc4ccccc4)c3nc12` gave Runt-CBFb FRET 12, Vif imaging 2 and Runt-SMMHC FRET 79*.
For CCCCCCc1cc2cc(C(=O)OCC)c(=O)oc2cc1O the results were Runt-CBFb FRET 10, Vif imaging 36, RanGTP-Impb inh 190*, Runt-SMMHC FRET 84* and Rce1 inh inactive.
For CCOC(=O)CC(=O)CSc1nc2ccc(C)cc2cc1C#N the results were Runt-CBFb FRET 11, Vif imaging 83* and Runt-SMMHC FRET -47.
CN1/C(=C/C(=O)COC(=O)C2COc3ccccc3O2)C(C)(C)c2ccccc21 (stereo unspecified) was read as Vif imaging 7.
For Cc1ccc2nc3c(cc(C(=O)NCC4CCCO4)c(=N)n3CC3CCCO3)c(=O)n2c1 (stereo unspecified) the results were Vif imaging 9, RanGTP-Impb inh 175* and Rce1 inh inactive.
Screening OC(CNCc1ccccc1Cl)COc1ccc(F)cc1 (stereo unspecified) returned Vif imaging 65*, RanGTP-Impb inh -1 and Rce1 inh inactive.
COc1ccc(Cl)cc1NS(=O)(=O)c1c(C)nc2sccn2c1=O was read as Vif imaging -10, RanGTP-Impb inh 10 and Rce1 inh inactive.
`Cn1c2ccccc2c(=O)c2ccc(C#Cc3ccccn3)cc21` gave RanGTP-Impb inh 97* and Rce1 inh inactive.
Screening COC(=O)c1ccc2nc(NC(=O)C(C)C)sc2c1 returned Runt-CBFb FRET -1, Vif imaging -6, RanGTP-Impb inh 30*, Runt-SMMHC FRET -2 and Rce1 inh inactive.
`COC(C/C=C/[C@@H](O)[C@H](C)OCc1ccccc1)OC` gave Vif imaging 2, RanGTP-Impb inh -3 and Rce1 inh active.
`O=C(NCCc1ccc(F)cc1)Nc1ccccc1Cl` gave Vif imaging 5 and Rce1 inh inactive.
CCOc1ccc2nc(NCCCNS(=O)(=O)c3ccccc3)c(C#N)cc2c1 was read as Runt-CBFb FRET 80*, Vif imaging 1, RanGTP-Impb inh 134*, Runt-SMMHC FRET 61* and Rce1 inh inactive.
`Cc1nnc(SCc2nnc(-c3cccs3)o2)s1` gave Runt-CBFb FRET 1, Vif imaging -2, RanGTP-Impb inh 175*, Runt-SMMHC FRET -2 and Rce1 inh inactive.
Cc1ccc(NC(=O)Cc2nc(CN(C)CC(=O)Nc3ccc(C)cc3)cs2)cc1 was read as Vif imaging -5.
Cc1cccn2c(=O)c3cc(C(=O)NC4CCCC4)n(C)c3nc12 was read as Vif imaging -1, RanGTP-Impb inh -1 and Rce1 inh inactive.
`COc1ccc(C(=O)N/C(=C\c2cn(S(=O)(=O)N(C)C)c3ccccc23)C(=O)NCCCN2CCOCC2)cc1` gave Vif imaging 0, RanGTP-Impb inh 4 and Rce1 inh inactive.
